The nature of data set [1]: Tmax in C57BL/6 mouse at 20 mg/kg, sc administered as single dose measured upto 24 hrs by LC-MS/MS analysis. Format: ADME, organism-based. Particulars: in vivo. The procedure, abridged: (§1)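 Male C57BL/6 mice, single dose: IV 5 mg/kg in 85% saline/10% Solutol HS15/5% DMSO; SC 20 mg/kg in same vehicle; PO 20 mg/kg in 1% methylcellulose in water. About 110 µL blood taken into K2EDTA by retro-orbital puncture (terminal bleed by cardiac puncture under isoflurane) at 0.033–24 h. Plasma spun at 2000 g, 5 min, 4 °C, stored near −70 °C; n = 3 per route.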

Data set [2] deals with Proprotein convertase subtilisin/kexin type 9 (Homo sapiens) (UniProt Q8NBP7). Kind of data set: Binding affinity to biotinylated recombinant human PCSK9 at 0.8 to 1.6 uM incubated for 2 mins followed by further incubation for 10 mins by biolayer interferometry. The essentials: (§2)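 Biolayer interferometry: biotinylated PCSK9 (27 µg/mL) loaded onto a Super Streptavidin biosensor and blocked with biocytin. Compound (0.2–25.6 µM) associated for 2 min, then dissociated for 10 min. Background signal subtracted to remove non-specific binding.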
Sequence of Proprotein convertase subtilisin/kexin type 9 (Homo sapiens) (Q8NBP7 31-152 limits assumed): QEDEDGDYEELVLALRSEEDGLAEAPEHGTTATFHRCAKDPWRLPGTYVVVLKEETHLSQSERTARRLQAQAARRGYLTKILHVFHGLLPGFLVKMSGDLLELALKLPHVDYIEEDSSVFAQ
Sequence of Proprotein convertase subtilisin/kexin type 9 (Homo sapiens) (Q8NBP7 153-692 limits assumed): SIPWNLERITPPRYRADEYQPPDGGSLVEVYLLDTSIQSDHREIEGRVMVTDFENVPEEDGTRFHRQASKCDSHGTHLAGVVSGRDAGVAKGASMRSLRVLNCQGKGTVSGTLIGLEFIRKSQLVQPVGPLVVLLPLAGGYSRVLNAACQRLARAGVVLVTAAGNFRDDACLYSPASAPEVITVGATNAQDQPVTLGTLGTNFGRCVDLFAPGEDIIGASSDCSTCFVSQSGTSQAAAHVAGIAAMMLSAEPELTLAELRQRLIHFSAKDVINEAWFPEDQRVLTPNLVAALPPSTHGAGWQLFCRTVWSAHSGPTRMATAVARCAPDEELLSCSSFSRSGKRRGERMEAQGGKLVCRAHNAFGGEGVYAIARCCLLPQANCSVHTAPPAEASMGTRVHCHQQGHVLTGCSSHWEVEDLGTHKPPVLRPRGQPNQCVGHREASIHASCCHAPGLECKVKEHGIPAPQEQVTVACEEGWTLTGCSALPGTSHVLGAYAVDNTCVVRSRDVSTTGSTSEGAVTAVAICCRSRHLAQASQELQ

The target of a further data set is PCSK9/LDLR (Homo sapiens, UniProt Q8NBP7). Kind of data set: Inhibition of recombinant human His-tagged PCSK9 interaction with recombinant LDLR AB domain (unknown origin) measured after 3 hrs by horseradish peroxidase-coupled TMB substrate based spectrophotometry. Format: protein assay. The essentials:
(§3)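 ELISA plates pre-coated with LDLR-EGF-AB domain. Compounds serially diluted from 10 mM DMSO stocks in reaction buffer, with 7 ng His-tagged human PCSK9 added, 3 h at room temperature with shaking. Binding detected with biotinylated anti-His antibody (1 h), then HRP-streptavidin (20 min), then substrate (15 min); absorbance read at 450/540 nm. IC50 taken from the % inhibition curve.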

Data set [3] addresses Mast/stem cell growth factor receptor Kit (Homo sapiens, UniProt P10721). Kind of data set: Inhibition of recombinant human N-terminal GST-tagged c-Kit (544 to end residues) expressed in baculovirus infected Sf21 insect cells using FAM-labelled P22 peptide as substrate preincubated for 10 mins followed by substrate addition and measured after 1 hr in presence of ATP by fluorescence assay.

Data set [4] deals with Tyrosine-protein kinase ABL1 (Homo sapiens, UniProt P00519). Kind of data set: Inhibition of recombinant human N-terminal His-tagged Abl (2 to 1130 residues) expressed in baculovirus expression system using FAM-labelled P2 peptide as substrate preincubated for 10 mins followed by substrate addition and measured after 1 hr in presence of ATP by fluorescence assay.
Sequence of Tyrosine-protein kinase ABL1 (P00519 whole entry, the tested form may be a part): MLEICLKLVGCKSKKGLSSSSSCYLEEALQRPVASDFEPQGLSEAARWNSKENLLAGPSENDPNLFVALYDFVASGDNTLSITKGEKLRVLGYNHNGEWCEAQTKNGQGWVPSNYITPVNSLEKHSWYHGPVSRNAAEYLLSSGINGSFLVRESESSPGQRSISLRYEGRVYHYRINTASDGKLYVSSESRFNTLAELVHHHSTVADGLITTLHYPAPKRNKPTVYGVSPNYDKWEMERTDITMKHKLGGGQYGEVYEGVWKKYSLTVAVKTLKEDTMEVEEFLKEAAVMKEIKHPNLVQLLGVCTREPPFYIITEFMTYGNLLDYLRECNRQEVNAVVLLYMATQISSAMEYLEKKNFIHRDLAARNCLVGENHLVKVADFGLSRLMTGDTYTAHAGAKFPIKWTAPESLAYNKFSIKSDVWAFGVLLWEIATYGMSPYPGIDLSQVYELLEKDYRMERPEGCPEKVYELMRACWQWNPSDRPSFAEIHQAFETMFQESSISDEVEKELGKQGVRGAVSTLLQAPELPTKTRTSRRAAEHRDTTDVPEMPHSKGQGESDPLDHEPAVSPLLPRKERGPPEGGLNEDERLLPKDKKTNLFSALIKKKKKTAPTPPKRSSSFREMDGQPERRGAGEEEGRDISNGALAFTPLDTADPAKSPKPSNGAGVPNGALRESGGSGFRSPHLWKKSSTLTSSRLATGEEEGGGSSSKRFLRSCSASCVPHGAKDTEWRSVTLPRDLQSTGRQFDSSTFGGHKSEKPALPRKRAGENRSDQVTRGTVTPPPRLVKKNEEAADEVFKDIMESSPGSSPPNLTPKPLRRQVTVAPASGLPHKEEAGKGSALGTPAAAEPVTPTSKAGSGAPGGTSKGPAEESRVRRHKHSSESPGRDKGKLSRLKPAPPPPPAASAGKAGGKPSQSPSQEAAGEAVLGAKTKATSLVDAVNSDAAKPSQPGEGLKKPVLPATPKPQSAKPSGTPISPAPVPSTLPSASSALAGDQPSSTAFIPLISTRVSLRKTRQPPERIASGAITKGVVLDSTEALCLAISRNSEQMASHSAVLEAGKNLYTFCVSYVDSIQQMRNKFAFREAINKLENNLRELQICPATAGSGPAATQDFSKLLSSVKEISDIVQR
The target of data set [5] is Platelet-derived growth factor receptor beta (Homo sapiens, UniProt P09619). Kind of data set: Inhibition of recombinant human N-terminal GST-tagged PDGFRbeta cytoplasmic domain (557 to 1106 residues) expressed in baculovirus expression system using FAM-labelled P22 peptide as substrate preincubated for 10 mins followed by substrate addition and measured after 1 hr in presence of ATP by fluorescence assay.
Sequence of Platelet-derived growth factor receptor beta (P09619 whole entry, the tested form may be a part): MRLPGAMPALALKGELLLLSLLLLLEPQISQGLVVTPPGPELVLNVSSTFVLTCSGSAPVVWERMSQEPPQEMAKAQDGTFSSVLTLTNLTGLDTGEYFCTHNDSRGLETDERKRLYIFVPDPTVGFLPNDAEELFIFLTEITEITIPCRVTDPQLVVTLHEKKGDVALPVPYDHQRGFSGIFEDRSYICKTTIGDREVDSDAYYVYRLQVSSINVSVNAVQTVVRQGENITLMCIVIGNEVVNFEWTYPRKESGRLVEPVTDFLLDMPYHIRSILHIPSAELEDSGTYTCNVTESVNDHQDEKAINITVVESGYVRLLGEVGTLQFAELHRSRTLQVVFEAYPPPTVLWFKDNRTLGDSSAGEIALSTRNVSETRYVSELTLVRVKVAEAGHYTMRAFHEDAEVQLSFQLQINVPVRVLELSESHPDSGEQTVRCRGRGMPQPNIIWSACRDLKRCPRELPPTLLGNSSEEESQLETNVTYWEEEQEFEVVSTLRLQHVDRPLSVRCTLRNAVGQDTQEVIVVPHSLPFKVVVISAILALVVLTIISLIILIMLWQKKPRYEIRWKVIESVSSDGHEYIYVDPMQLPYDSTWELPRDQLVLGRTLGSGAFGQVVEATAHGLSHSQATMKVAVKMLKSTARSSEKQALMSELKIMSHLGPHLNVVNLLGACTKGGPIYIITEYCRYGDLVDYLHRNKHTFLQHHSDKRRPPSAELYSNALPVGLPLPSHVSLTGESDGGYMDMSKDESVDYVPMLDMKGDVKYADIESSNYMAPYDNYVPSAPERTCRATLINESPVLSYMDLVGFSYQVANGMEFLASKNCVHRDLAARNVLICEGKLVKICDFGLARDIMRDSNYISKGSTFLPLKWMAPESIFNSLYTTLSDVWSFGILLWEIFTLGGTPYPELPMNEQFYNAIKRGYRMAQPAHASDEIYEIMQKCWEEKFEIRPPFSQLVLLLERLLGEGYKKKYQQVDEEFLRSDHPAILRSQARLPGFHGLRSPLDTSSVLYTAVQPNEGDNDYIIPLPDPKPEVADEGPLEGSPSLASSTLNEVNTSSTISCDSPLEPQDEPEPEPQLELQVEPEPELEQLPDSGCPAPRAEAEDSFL

Data set [6] has as its target Proprotein convertase subtilisin/kexin type 9 (Homo sapiens) (UniProt Q8NBP7). Kind of data set: Binding affinity to biotinylated recombinant human PCSK9 at 0.2 to 0.4 uM incubated for 2 mins followed by further incubation for 10 mins by biolayer interferometry. The essentials: as §2
On the technique in general: BLI is a label-free optical method that tracks binding on a fibre tip over time.

Data set [7] in a line: AUClast in CD1 mouse at 0.4 mg/kg, iv administered as cassette dose measured upto 24 hrs by LC-MS/MS analysis. Also noted: time < 24 hr, dose 0.4 mg/kg, route intravenous. Type of data set: ADME, organism-based. The conditions noted are these: in vivo. The procedure, abridged:
(§4)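 Male CD1 mice (second cassette 28–29 g, 7–8 weeks) given one IV 5-in-1 cassette at 0.4 mg/kg per compound in 5% DMAC/5% Solutol HS15/90% saline. Blood (~20 µL) into K2EDTA from the facial vein at 0.083–24 h, terminal bleed by cardiac puncture under isoflurane. Blood diluted with deionised water, stored at −80 °C, analysed by positive-ESI mass spectrometry.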

Data set [8] is described as follows: Mean residence time (0 to infinity) in CD1 mouse at 0.4 mg/kg, iv administered as cassette dose measured upto 24 hrs by LC-MS analysis. Type of data set: ADME, organism-based. Particulars: in vivo. The essentials: as §4
Data set [9] can be described thus: Volume of distribution at steady state in C57BL/6 mouse at 5 mg/kg, iv administered as single dose measured upto 24 hrs by LC-MS/MS analysis. The conditions noted are these: in vivo, read-out: Vdss. Type of data set: ADME, organism-based. The procedure, abridged: as §1
A short description of data set [10]: Terminal half life in C57BL/6 mouse at 20 mg/kg, sc administered as single dose measured upto 24 hrs by LC-MS/MS analysis. Format: ADME, organism-based. Particulars: in vivo, read-out: beta t1/2 (converted). The procedure, abridged:
as §1

The nature of data set [11]: Terminal half life in C57BL/6 mouse at 5 mg/kg, iv administered as single dose measured upto 24 hrs by LC-MS/MS analysis. Type of data set: ADME, organism-based. Particulars: in vivo, read-out: beta t1/2 (converted). The essentials:
as §1

Data set [12] is described as follows: AUClast in C57BL/6 mouse at 20 mg/kg, po administered as single dose measured upto 24 hrs by LC-MS/MS analysis. On the set-up: dose 20 mg/kg, time < 24 hr, route oral. Type of data set: ADME, organism-based. The conditions noted are these: in vivo. The essentials:
as §1

Data set [13] in a line: AUClast in C57BL/6 mouse at 5 mg/kg, iv administered as single dose measured upto 24 hrs by LC-MS/MS analysis. Type of data set: ADME, organism-based. On the set-up: dose 5 mg/kg, time < 24 hr, route intravenous. Particulars: in vivo. The procedure, abridged:
as §1

Data set [14] in a line: AUCinfinity in C57BL/6 mouse at 20 mg/kg, sc administered as single dose measured upto 24 hrs by LC-MS/MS analysis. Type of data set: ADME, organism-based. On the set-up: dose 20 mg/kg, time infinity, route subcutaneous. Particulars: in vivo. The procedure, abridged:
as §1

A short description of data set [15]: Mean residence time ( 0 to infinity) in C57BL/6 mouse at 5 mg/kg, iv administered as single dose measured upto 24 hrs by LC-MS/MS analysis. Format: ADME, organism-based. Particulars: in vivo. The essentials: as §1
The nature of data set [16]: Oral bioavailability in C57BL/6 mouse at 20 mg/kg administered as single dose measured upto 24 hrs by LC-MS/MS analysis. The conditions noted are these: in vivo. Type of data set: ADME, organism-based. The procedure, abridged:
as §1

In data set [17] the test system is Mus musculus. Kind of data set: Antihyperlipidemic activity in C57BL/6 mouse assessed as decrease in total cholesterol level at 3.28 mg/kg/day, sc administered daily for 14 days and measured on day 15 by colorimetric method. Format: functional, organism-based. The essentials: (§5)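 Female C57BL/6 wild-type or PCSK9−/− mice (8–16 weeks), acclimatised 7 days, 5 per group, dosed SC daily for 14 days at 3.28 or 16.4 mg/kg/day in 5% DMSO/95% saline, or vehicle alone. Blood taken into EDTA on days 0, 5, 10 and 15; plasma from 2500 g spin, stored at −20 °C. Total cholesterol and triglycerides read by colorimetric kits, PCSK9 by mouse ELISA; unpaired two-tailed t test against vehicle.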

Data set [18] has as its system Mus musculus. Kind of data set: Antihyperlipidemic activity in PCSK9 knockout C57BL/6 mouse assessed as decrease in total cholesterol level at 16.4 mg/kg/day, sc administered daily for 14 days and measured on day 15 by colorimetric method. Format: functional, organism-based. The essentials: as §5
The subject of data set [19] is Mus musculus. Kind of data set: Up regulation of PCSK9 expression in C57BL/6 mouse at 16.4 mg/kg/day, sc administered daily for 10 days measured post last dose by ELISA. Format: functional, organism-based. Particulars: in the assay text read “for 14 days” for “for 10 days”. The procedure, abridged: as §5
Background: In an ELISA, binding on a coated surface is turned into a signal by an enzyme label.

Data set [20] deals with PCSK9/LDLR (Homo sapiens) (UniProt Q8NBP7+P01130). Kind of data set: Inhibition of recombinant human His-tagged PCSK9 interaction with recombinant LDLR AB domain (unknown origin) at higher concentration measured after 3 hrs by horseradish peroxidase-coupled TMB substrate based spectrophotometry relative to control. Type of data set: protein assay. The procedure, abridged:
as §3

A short description of data set [21]: Toxicity in C57BL/6 mouse assessed as change in body weight at 3.28 to 16.4 mg/kg/day, sc administered daily for 14 days. Format: organism-based. The conditions noted are these: in vivo, 336 h.
A short description of data set [22]: Toxicity in C57BL/6 mouse assessed as change in behavior at 3.28 to 16.4 mg/kg/day, sc administered daily for 14 days. Type of data set: organism-based. Particulars: in vivo, 336 h.

Calls of active or inactive are those of the source. No cut-off for these calls is given here. Bounds are passed on as bounds.

Sequence of PCSK9/LDLR (Q8NBP7 31-152 limits assumed): as the sequence (Q8NBP7 31-152 limits assumed) above
Sequence of PCSK9/LDLR (Q8NBP7 153-692 limits assumed): as the sequence (Q8NBP7 153-692 limits assumed) above
Sequence of PCSK9/LDLR (P01130 22-860 partner limits assumed): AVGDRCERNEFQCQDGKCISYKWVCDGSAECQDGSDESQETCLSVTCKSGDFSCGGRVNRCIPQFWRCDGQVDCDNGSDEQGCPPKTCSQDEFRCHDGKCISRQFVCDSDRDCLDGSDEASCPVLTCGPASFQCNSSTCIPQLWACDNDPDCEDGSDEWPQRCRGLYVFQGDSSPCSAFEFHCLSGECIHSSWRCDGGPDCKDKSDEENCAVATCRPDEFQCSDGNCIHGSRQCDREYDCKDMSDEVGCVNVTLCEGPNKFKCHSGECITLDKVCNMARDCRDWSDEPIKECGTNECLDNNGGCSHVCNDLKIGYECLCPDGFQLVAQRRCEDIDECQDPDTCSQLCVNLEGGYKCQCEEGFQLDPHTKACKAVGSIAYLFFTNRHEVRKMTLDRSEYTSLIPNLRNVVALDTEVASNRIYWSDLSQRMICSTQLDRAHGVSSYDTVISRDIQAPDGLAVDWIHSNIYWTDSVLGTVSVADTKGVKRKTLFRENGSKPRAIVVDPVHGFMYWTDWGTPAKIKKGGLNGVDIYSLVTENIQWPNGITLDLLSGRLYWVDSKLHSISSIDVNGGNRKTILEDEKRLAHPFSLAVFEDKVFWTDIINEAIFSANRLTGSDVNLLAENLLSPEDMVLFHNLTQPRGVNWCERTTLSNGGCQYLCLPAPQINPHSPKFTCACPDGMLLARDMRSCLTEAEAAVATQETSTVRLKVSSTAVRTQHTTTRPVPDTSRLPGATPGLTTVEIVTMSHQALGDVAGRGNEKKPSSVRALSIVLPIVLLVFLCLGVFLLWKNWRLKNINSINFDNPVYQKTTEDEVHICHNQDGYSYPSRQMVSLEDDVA
Sequence of Mast/stem cell growth factor receptor Kit (P10721 whole entry): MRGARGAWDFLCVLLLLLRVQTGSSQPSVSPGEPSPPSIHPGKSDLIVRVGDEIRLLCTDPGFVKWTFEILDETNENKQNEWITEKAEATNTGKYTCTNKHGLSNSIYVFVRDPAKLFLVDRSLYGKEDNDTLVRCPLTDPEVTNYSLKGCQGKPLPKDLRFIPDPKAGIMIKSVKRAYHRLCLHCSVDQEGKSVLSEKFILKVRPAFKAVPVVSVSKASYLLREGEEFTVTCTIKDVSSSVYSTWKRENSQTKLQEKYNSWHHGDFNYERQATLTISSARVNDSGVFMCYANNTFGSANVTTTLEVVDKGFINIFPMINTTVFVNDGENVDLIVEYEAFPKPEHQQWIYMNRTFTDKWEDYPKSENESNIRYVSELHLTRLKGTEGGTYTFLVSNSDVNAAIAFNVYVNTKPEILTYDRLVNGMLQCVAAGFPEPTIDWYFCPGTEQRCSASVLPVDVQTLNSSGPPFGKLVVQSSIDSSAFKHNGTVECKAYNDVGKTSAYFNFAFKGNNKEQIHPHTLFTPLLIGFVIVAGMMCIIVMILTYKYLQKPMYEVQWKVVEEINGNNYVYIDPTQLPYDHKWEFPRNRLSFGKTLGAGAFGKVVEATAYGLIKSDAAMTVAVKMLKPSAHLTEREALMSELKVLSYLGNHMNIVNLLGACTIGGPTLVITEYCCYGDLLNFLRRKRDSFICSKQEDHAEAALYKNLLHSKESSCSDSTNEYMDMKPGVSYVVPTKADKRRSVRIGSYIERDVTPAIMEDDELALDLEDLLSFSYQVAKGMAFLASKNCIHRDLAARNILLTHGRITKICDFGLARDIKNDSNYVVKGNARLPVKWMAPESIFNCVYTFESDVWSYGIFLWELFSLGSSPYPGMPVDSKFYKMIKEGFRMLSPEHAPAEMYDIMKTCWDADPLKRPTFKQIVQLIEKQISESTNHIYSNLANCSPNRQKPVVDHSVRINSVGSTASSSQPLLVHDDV

On to `Cc1cn(-c2cc(CN3CCC[C@H](N)C3)cc(NC(=O)c3ccc(C)c(Oc4ccccc4)c3)c2)cn1`, for which, in [1], the Tmax was determined as 1 h. The outcome (in data set [2]; in the data set with Mus musculus [19]) was Active. For the same compound, the IC50 at PCSK9/LDLR was 0.537 µM; in [3], greater than 10 µM; in [4] it was greater than 10 µM; in data set [5], greater than 10 µM. Further, the outcome (in [6]; in the data set with Mus musculus [17]; in the data set on Mus musculus [18]) was inactive. Also, the AUC(0-t) at 24 h in data set [7] was found to be 722 ng·h/mL; in data set [12] it was 92.3 ng·h/mL; in [13], 4380 ng·h/mL. In addition, the MRT inf was 34.9 h in data set [8] and 3.56 h in [15]. Also, the Vd in data set [9] was determined as 3.87 L/kg. The figures for the half-life in data set [10] and in data set [11] were 5.47 h and 9.86 h, respectively. In addition, the AUC(0-inf) in [14] stood at 16800 ng·h/mL. For the same compound, the bioavailability in [16] amounted to 0.527%. The Imax in [20] amounted to 57%. The Activity result in [21] and in data set [22] was “Non-Toxic” each time.

By Tmax is commonly meant the time from dosing to the highest level. What is called IC50 is the concentration at which inhibition is half-maximal. As a reminder, the AUC(0-t) is exposure summed from dosing to a finite time, without extrapolation to infinity. The low end stands for less exposure, the high end for more exposure. For orientation: MRT inf means a mean duration of stay, worked out from the concentration-time curve. In general, AUC(0-inf) refers to the area under the concentration-time curve extrapolated to infinity. Lower therefore signals less exposure. Broadly, the bioavailability is the share of a dose that reaches the circulation, judged against a reference dose that is usually intravenous. The low end stands for poor availability, the high end for good availability.

Values taken from ChEMBL document CHEMBL4627281, “A small molecule inhibitor of PCSK9 that antagonizes LDL receptor binding via interaction with a cryptic PCSK9 binding groove” (Bioorg Med Chem, 2020).
